Measured values pooled from the literature.
Each line is one published result; the experiments were not run side by side. Values after ≈ are worked out from the molar mass of the structure shown.
Organism: Bacillus subtilis

With `O=C(O)c1ccc(-n2cc(/C=N/Nc3ccc(Cl)cc3Cl)c(-c3cccc(F)c3)n2)cc1` the MIC was 1.56 µg/mL (≈ 3.32 µM) (microbial growth; ATCC6623).
`CCOC(=O)c1c(N)csc1-c1cn(-c2ccccc2)nc1-c1ccccc1` gave an inhibition zone of 23 mm (microbial growth, well diffusion; 100000 µg/mL).
For `O=C1NC(=S)S/C1=C\c1ccc(-c2ccc(N(c3ccccc3)c3ccccc3)cc2)cc1`, the MBC was over 1000 µg/mL (microbial killing, broth dilution; ATCC6633).
The inhibition zone of `Cc1ccc(-c2nn(-c3ccccc3)cc2C=C(C#N)C2=NC(=O)CS2)cc1` is reported as 21 mm (microbial growth, well diffusion; 100000 µg/mL).
The MBC of `CO[C@H]1O[C@H](COC(c2ccccc2)(c2ccccc2)c2ccccc2)[C@@H](OC(=O)c2ccc(C(C)(C)C)cc2)[C@H](OC(=O)c2ccc(C(C)(C)C)cc2)[C@H]1OC(=O)c1ccc(C(C)(C)C)cc1` is reported as 16 µg/mL (≈ 17.4 µM) (microbial killing, broth dilution).
The inhibition of `CC1(C)S[C@@H]2[C@H](NC(=O)[C@H](N)c3ccccc3)C(=O)N2[C@H]1C(=O)O` is reported as 100% (microbial growth, agar dilution; ATCC6633; 26.93 µM).
With `CN(/N=C/c1cn(-c2ccc(C(=O)O)cc2)nc1-c1cccc(F)c1)c1ccccc1` the MIC was 12.5 µg/mL (≈ 30.2 µM) (microbial growth; ATCC6623).
The inhibition zone of `O=C(N[C@H](CO)[C@H](O)c1ccc([N+](=O)[O-])cc1)C(Cl)Cl` is reported as 21 mm (microbial growth, disc diffusion; 50 µg/disc).
With `O=C(O)CN1C(=O)/C(=C/c2c3ccccc3c(-c3ccc(N(c4ccccc4)c4ccccc4)cc3)c3ccccc23)NC1=S` the MBC was over 1000 µg/mL (microbial killing, broth dilution; ATCC6633).
The MIC of `O=C(O)c1ccc(-n2cc(/C=N/Nc3cc(F)ccc3F)c(-c3cccc(F)c3)n2)cc1` is reported as 6.25 µg/mL (≈ 14.3 µM) (microbial growth; ATCC6623).
`O=C1NC(=S)N/C1=C\c1ccc(-c2ccc(N(c3ccccc3)c3ccccc3)cc2)cc1` has an MBC of over 1000 µg/mL (microbial killing, broth dilution; ATCC6633).
`N#CC(=Cc1ccc([N+](=O)[O-])cc1)C1=NC(=O)C(=Cc2cn(-c3ccccc3)nc2-c2ccccc2)S1` gave an inhibition zone of 23 mm (microbial growth, well diffusion; 100000 µg/mL).
With `O=C1NC(=S)N/C1=C\c1c2ccccc2c(-c2ccc(N(c3ccccc3)c3ccccc3)cc2)c2ccccc12` the MBC was over 1000 µg/mL (microbial killing, broth dilution; ATCC6633).
`CCOC(=O)c1c(N)csc1-c1cn(-c2ccccc2)nc1-c1ccc(C)cc1` gave an inhibition zone of 28 mm (microbial growth, well diffusion; 100000 µg/mL).
